ChEMBL document CHEMBL1128665, “Design, synthesis, and structure-activity relationship of novel dinucleotide analogs as agents against herpes and human immunodeficiency viruses” (J Med Chem, 1995)
Values after ≈ are worked out from the molar mass of the structure shown.

Assays:
HeLa [1] = assay: Concentration required to cause microscopically visible change or disruption in about 50% of Hela cell sheet.; assay type: functional, cell-based; details: Homo sapiens
Summary of the method: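 Uninfected HeLa cell sheets were exposed to a range of compound concentrations and checked microscopically for morphological change. The value is the concentration causing visible change or disruption in about 50% of the cell sheet.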

HeLa [2] = assay: Inhibition of cytopathogenicity of herpes simplex type 1 virus (HSV-1)(KOS) in Hela cell culture.; assay type: functional, cell-based; details: Homo sapiens
HeLa [3] = assay: Inhibition of cytopathogenicity of herpes simplex type 2 virus([…] in Hela cell culture; assay type: functional, cell-based; details: Homo sapiens
HeLa [4] = assay: Inhibition of cytopathogenicity of Varicella-Zoster virus(VZV)(YS) in Hela cell culture.; assay type: functional, cell-based; details: Homo sapiens
[5] = Solubility was determined with phosphate buffer (0.10M, 5 mL).; assay type: physicochemical; details: read-out: Solubility in water
Summary of the method: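 Solid compound (70 mg) was agitated in 0.10 M phosphate buffer (5.0 mL) for 20 h. Undissolved solid was filtered off on sintered glass, and the dissolved concentration was determined by UV absorbance.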

MT4 [6] = assay: Concentration required to reduce the number of viable uninfected cells by 50%; assay type: functional, cell-based; details: Homo sapiens
Summary of the method: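 Uninfected MT4 cells were used for the toxicity arm of the anti-HIV-1 cell-protection assay. The value is the concentration reducing the number of viable uninfected cells by 50%. […]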

MT4 [7] = assay: Inhibitory Effect against HIV-1 (IIIB) in MT4 cells; details: Homo sapiens
HeLa [8] = assay: Inhibition of cytopathogenicity of Varicella-Zoster virus(VZV)(YS) in Hela cell culture; Not active up to 128 ug/mL.; assay type: functional, cell-based, Homo sapiens
MT4 [9] = assay: Inhibitory Effect against HIV-1 (IIIB) in MT4 cells; Not active up to 128 ug/mL.; details: Homo sapiens
HeLa [10] = assay: Inhibition of cytopathogenicity of herpes simplex type 2 virus([…] in Hela cell culture; Not active up to 128 ug/mL.; assay type: functional, cell-based, Homo sapiens

IC50 (HeLa [1]; read-out: IC50)	IC50 (HeLa [2]; read-out: IC50)	IC50 (HeLa [3])	solubility [5]	SMILES	IC50 (MT4 [6])	IC50 (MT4 [7])	other results
215 µg/mL (≈ 787 µM)	3.98 µg/mL (≈ 14.6 µM)	5.86 µg/mL (≈ 21.5 µM)	13600 µg/mL (≈ 49900 µM)	Nc1ncnc2c1ncn2COCCP(=O)(O)O			IC50 (HeLa [4]): 16 µg/mL (≈ 58.6 µM)
			8920 µg/mL (≈ 14400 µM)	COC(=O)[C@@H](C)NP(=O)(C[C@H]1O[C@@H](n2cc(C)c(=O)[nH]c2=O)C[C@@H]1F)O[C@H]1C[C@H](n2cc(C)c(=O)[nH]c2=O)O[C@@H]1CO (some centres undefined)	462 µg/mL (≈ 748 µM)	0.5 µg/mL (≈ 0.81 µM)	
			9200 µg/mL (≈ 14400 µM)	COC(=O)[C@@H](C)NP(=O)(C[C@H]1O[C@@H](n2cc(C)c(=O)[nH]c2=O)C[C@@H]1N=[N+]=[N-])O[C@H]1C[C@H](n2cc(C)c(=O)[nH]c2=O)O[C@@H]1CO (some centres undefined)	458 µg/mL (≈ 714 µM)	0.76 µg/mL (≈ 1.19 µM)	
			8790 µg/mL (≈ 14200 µM)	COC(=O)[C@H](C)NP(=O)(C[C@H]1O[C@@H](n2cc(C)c(=O)[nH]c2=O)C[C@@H]1F)O[C@H]1C[C@H](n2cc(C)c(=O)[nH]c2=O)O[C@@H]1CO (some centres undefined)	180 µg/mL (≈ 292 µM)	0.34 µg/mL (≈ 0.551 µM)	
			9130 µg/mL (≈ 14300 µM)	COC(=O)[C@H](C)NP(=O)(C[C@H]1O[C@@H](n2cc(C)c(=O)[nH]c2=O)C[C@@H]1N=[N+]=[N-])O[C@H]1C[C@H](n2cc(C)c(=O)[nH]c2=O)O[C@@H]1CO (some centres undefined)	200 µg/mL (≈ 312 µM)	0.61 µg/mL (≈ 0.952 µM)	
			3240 µg/mL (≈ 5830 µM)	Cc1cn([C@H]2C[C@H](N=[N+]=[N-])[C@@H](CP(=O)(O)O[C@H]3C[C@H](n4cc(C)c(=O)[nH]c4=O)O[C@@H]3CO)O2)c(=O)[nH]c1=O	99.5 µg/mL (≈ 179 µM)	1.92 µg/mL (≈ 3.46 µM)	
			3980 µg/mL (≈ 7480 µM)	Cc1cn([C@H]2C[C@H](OP(=O)(O)C[C@H]3O[C@@H](n4cc(C)c(=O)[nH]c4=O)C[C@@H]3F)[C@@H](CO)O2)c(=O)[nH]c1=O	79 µg/mL (≈ 148 µM)	3.04 µg/mL (≈ 5.71 µM)	
215 µg/mL (≈ 355 µM)	0.38 µg/mL (≈ 0.625 µM)	0.88 µg/mL (≈ 1.45 µM)	8250 µg/mL (≈ 13600 µM)	COC(=O)C(C)NP(=O)(CCOCn1cnc2c(N)ncnc21)O[C@H]1[C@H](O)[C@H](n2cnc3c(N)ncnc32)O[C@@H]1CO (some centres undefined)			IC50 (HeLa [4]): 4.82 µg/mL (≈ 7.93 µM)
			11200 µg/mL (≈ 33700 µM)	Cc1cn([C@H]2C[C@H](N=[N+]=[N-])[C@@H](CP(=O)(O)O)O2)c(=O)[nH]c1=O	115 µg/mL (≈ 346 µM)	7.68 µg/mL (≈ 23.2 µM)	
			12300 µg/mL (≈ 39800 µM)	Cc1cn([C@H]2C[C@H](F)[C@@H](CP(=O)(O)O)O2)c(=O)[nH]c1=O	98.7 µg/mL (≈ 320 µM)	11.8 µg/mL (≈ 38.3 µM)	
				Cc1cn([C@H]2C=C[C@@H](CP(=O)(O)O)O2)c(=O)[nH]c1=O	196 µg/mL (≈ 679 µM)		IC50 (MT4 [9]): Not Active
				Cc1cn([C@H]2C[C@H](C#N)[C@@H](CP(=O)(O)O)O2)c(=O)[nH]c1=O	69.9 µg/mL (≈ 222 µM)		IC50 (MT4 [9]): Not Active
				Cc1cn([C@H]2CC[C@@H](CP(=O)(O)O)O2)c(=O)[nH]c1=O	128 µg/mL (≈ 443 µM)	23.5 µg/mL (≈ 81 µM)	
				Cc1cn([C@H]2C[C@H](N=[N+]=[N-])[C@@H](CP(=O)(O)O)O2)c(N)nc1=O	58.6 µg/mL (≈ 178 µM)		IC50 (MT4 [9]): Not Active
168 µg/mL	0.67 µg/mL	1.25 µg/mL		Nc1ncnc2c1ncn2COCCP(=O)(O)O.Nc1ncnc2c1ncn2[C@@H]1O[C@H](CO)[C@@H](O)[C@@H]1O			IC50 (HeLa [4]): 2.86 µg/mL
266 µg/mL (≈ 1270 µM)	4.43 µg/mL (≈ 21.2 µM)	8.26 µg/mL (≈ 39.5 µM)	1950 µg/mL (≈ 9320 µM)	Nc1ncnc2c1ncn2COCCO			IC50 (HeLa [4]): 6.5 µg/mL (≈ 31.1 µM)
235 µg/mL	0.15 µg/mL	0.38 µg/mL		Nc1ncnc2c1ncn2COCCO.Nc1ncnc2c1ncn2COCCP(=O)(O)O			IC50 (HeLa [4]): 0.18 µg/mL
			400 µg/mL (≈ 1500 µM)	Nc1ncnc2c1ncn2[C@@H]1O[C@H](CO)[C@@H](O)[C@H]1O [ADENOSINE]			IC50 (HeLa [1]): 98.8 µg/mL (≈ 370 µM); IC50 (HeLa [2]): 10.8 µg/mL (≈ 40.4 µM); IC50 (HeLa [10]): Not Active; IC50 (HeLa [8]): Not Active
				Cc1cn([C@H]2C[C@H](N=[N+]=[N-])[C@@H](CO)O2)c(=O)[nH]c1=O [ZIDOVUDINE]	57.3 µg/mL (≈ 214 µM)	0.02 µg/mL (≈ 0.0748 µM)	

SMILES	IC50 (HeLa [1]; read-out: IC50)	IC50 (HeLa [2]; read-out: IC50)	IC50 (HeLa [3])	solubility [5]	IC50 (MT4 [6])	IC50 (MT4 [7])	other results
CCOP(=O)(O)CCOCn1cnc2c(N)ncnc21.N	176 µg/mL	11.3 µg/mL	13.8 µg/mL				IC50 (HeLa [4]): 25 µg/mL
Nc1ncnc2c1ncn2COCCP(=O)(O)O[C@H]1[C@H](O)[C@H](n2cnc3c(N)ncnc32)O[C@@H]1CO		8.97 µg/mL (≈ 17.2 µM)	16.3 µg/mL (≈ 31.2 µM)	2460 µg/mL (≈ 4710 µM)			IC50 (HeLa [1]): 346 µg/mL (≈ 662 µM); IC50 (HeLa [8]): Not Active
Nc1nc2c(ncn2COCCO)c(=O)[nH]1 [ACYCLOVIR]	250 µg/mL (≈ 1110 µM)	0.1 µg/mL (≈ 0.444 µM)	0.23 µg/mL (≈ 1.02 µM)				
